Measurements taken from ChEMBL document CHEMBL1821616, “New insights into the structural requirements for pro-apoptotic agents based on 2,4-diaminoquinazoline, 2,4-diaminopyrido[2,3-d]pyrimidine and 2,4-diaminopyrimidine derivatives” (Eur J Med Chem, 2011).
Activity calls are given as the source filed them. No cut-off for these calls is given here.

Legend:
[1] = test system: MDA-MB-231; assay: Induction of apoptosis in human MDA-MB-231 cells assessed as DNA fragmentation after 24 hrs by ELISA relative to control; assay type: functional
Method in brief: (§1)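 DNA fragmentation was measured with the Cell Death Detection ELISA Plus kit after treatment of cultured tumour cells. The signal is expressed relative to untreated control cultures, which are set to 1.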

[2] = test system: HT-29; assay: Cytotoxicity against human HT-29 cells after 48 hrs by neutral red dye assay; assay type: functional, cell-based
[3] = test system: HT-29; assay: Induction of apoptosis in human HT-29 cells assessed as DNA fragmentation after 48 hrs by ELISA relative to control; assay type: functional; method in brief: as §1
[4] = test system: MDA-MB-231; assay: Cytotoxicity against human MDA-MB-231 cells after 48 hrs by neutral red dye assay; assay type: functional, cell-based
[5] = test system: T-24; assay: Cytotoxicity against human T24 cells after 48 hrs by neutral red dye assay; assay type: functional, cell-based
[6] = test system: T-24; assay: Cytotoxicity against human T24 cells assessed as cell survival at 100 uM after 72 hrs by neutral red dye assay; assay type: functional; details: T-24, 72 h, read-out: Survival
Method in brief: (§2)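 HT-29 and T-24 cells were grown in McCoy's medium and MDA-MB-231 in Leibovitz, each with 10% FBS plus penicillin/streptomycin, as monolayers at 37 °C in 5% CO2. Compounds in DMSO (≤0.5% v/v final) were applied for 72 h. Survival was read by neutral red uptake against 0.5% DMSO-treated cells, as the mean of triplicates.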

[7] = test system: HT-29; assay: Cytotoxicity against human HT-29 cells after 72 hrs by neutral red dye assay; assay type: functional, cell-based; details: HT-29, 72 h
Method in brief: (§3)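 Human tumour cells were grown as monolayers with 10% FBS and penicillin/streptomycin at 37 °C in 5% CO2 (HT-29 and T-24 in McCoy's, MDA-MB-231 in Leibovitz). They were exposed to compound in DMSO (≤0.5% v/v final) at screening concentrations of 20 and 100 μM for 72 h and read by neutral red uptake. Survival is relative to cells given DMSO only, in triplicate.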

[8] = test system: HT-29; assay: Induction of apoptosis in human HT-29 cells assessed as DNA fragmentation after 48 hrs by ELISA relative to camptothecin; assay type: functional
[9] = Cytotoxicity against human CRL8799 cells assessed as cell survival at 20 to 100 uM after 72 hrs by neutral red dye assay; assay type: cell-based; details: read-out: Survival
Method in brief: (§4)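 The non-tumoral lines were grown with 10% FBS plus penicillin/streptomycin, as monolayers at 37 °C in 5% CO2: CRL-8799 in MEG medium and CRL-11233 in BEGM. Compounds in DMSO (≤0.5% v/v final) were applied for 72 h. Survival was read by neutral red uptake against 0.5% DMSO solvent-treated controls, as the mean of triplicates.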

[10] = test system: MDA-MB-231; assay: Cytotoxicity against human MDA-MB-231 cells after 72 hrs by neutral red dye assay; assay type: functional, cell-based; details: MDA-MB-231, 72 h; method in brief: as §3
[11] = test system: MDA-MB-231; assay: Cytotoxicity against human MDA-MB-231 cells assessed as cell survival at 100 uM after 72 hrs by neutral red dye assay; assay type: functional; details: MDA-MB-231, 72 h, read-out: Survival; method in brief: as §2
[12] = test system: T-24; assay: Cytotoxicity against human T24 cells after 72 hrs by neutral red dye assay; assay type: functional, cell-based; details: T-24, 72 h; method in brief: as §3
[13] = test system: T-24; assay: Induction of apoptosis in human T24 cells assessed as DNA fragmentation after 48 hrs by ELISA relative to control; assay type: functional; method in brief: as §1
[14] = test system: T-24; assay: Induction of apoptosis in human T24 cells assessed as DNA fragmentation after 48 hrs by ELISA relative to camptothecin; assay type: functional
[15] = test system: HT-29; assay: Cytotoxicity against human HT-29 cells assessed as cell survival at 100 uM after 72 hrs by neutral red dye assay; assay type: functional; details: HT-29, 72 h, read-out: Survival; method in brief: as §2
[16] = Cytotoxicity against human CRL11233 cells assessed as cell survival at 20 to 100 uM after 72 hrs by neutral red dye assay; assay type: cell-based; details: read-out: Survival; method in brief: as §4

Row | SMILES | IC50 [2] | IC50 [4] | IC50 [5] | also measured
1 | CC(C)Sc1nc(NCCCO)c2cccnc2n1 | Not Active | Not Active | Not Active | Activity [1]: inactive; Activity [3]: inactive
2 | c1ccc(CNc2ccnc(NCc3ccccc3)n2)cc1 |  |  |  | Activity [1]: inactive; viability at 100 µM [6]: < 45%; IC50 [7]: 17.2 µM; fold change (FC) [8]: 2.3; viability at 72 h, up to 100 µM [9]: 22%; IC50 [10]: 1.9 µM; viability at 100 µM [11]: < 45%; IC50 [12]: 6.1 µM; fold change (FC) [3]: 7.4; fold change (FC) [13]: 6; fold change (FC) [14]: 2.3; viability at 100 µM [15]: < 45%; viability at 72 h, up to 100 µM [16]: 0%
3 | CCSc1nc(NCCCCCO)c2cccnc2n1 | Not Active | Not Active | Not Active | 
4 | OCCCNc1nc(NCCCO)c2cccnc2n1 | Not Active | Not Active | Not Active | 
5 | CCSc1nc(NCCCO)c2cccnc2n1 | Not Active | Not Active | Not Active | 
6 | c1ccc(CCNc2nc(NCCc3ccccn3)c3cccnc3n2)nc1 | Not Active | Not Active | Not Active | 
7 | c1ccc(CCCCNc2ccnc(NCCCCc3ccccc3)n2)cc1 | Not Active | Not Active | Not Active | 
8 | CCCCCSc1nc(NCCCC)c2cccnc2n1 | Not Active | Not Active | Not Active | 
9 | OCCCCNc1nc(NCCCCO)c2cccnc2n1 | Not Active | Not Active | Not Active | 
10 | CCSc1nc(NCCCCO)c2cccnc2n1 | Not Active | Not Active | Not Active | 
11 | CCCCCNc1nc(SCCCCC)nc2ncccc12 | Not Active | Not Active | Not Active | Activity [3]: inactive
